For series [1], the system named is Hepatitis C virus. Put plainly: Increase in hepatitis C virus replication in Huh7-K2040 cells in presence of delipidated fetal calf serum medium at 0.3 uM by RT-PCR relative to control. The series is classed as functional, organism-based. The settings on record: Hepacivirus hominis. The gist of the method:
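Replicon-bearing Huh7 cells (genotype 1b subgenomic HCV replicon), 4 × 10^5 cells per 60-mm dish on day 0. On day 2 they were switched to medium with 10% delipidated FCS plus 0.3 μM lipid-soluble vitamin/lipid. Harvested after 72 h. HCV RNA was measured by qRT-PCR, normalized to 36B4 by comparative CT, relative to FCS-cultured controls; mean ± SD of three independent experiments.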

For series [2], the system named is Hepatitis C virus. Put plainly: Inhibition of hepatitis C virus replication in Huh7-K2040 cells in presence of fetal calf serum assessed viral RNA level at 0.1 mM by RT-PCR relative to control. Also on record: scale not given: the % may be the effect or the level left. The series is classed as functional, Hepacivirus hominis. The gist of the method:
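Huh7-K2040 cells (subgenomic genotype 1b replicon) were seeded at 4 × 10^5 per 60-mm dish. From day 2 they were cultured in 10% FCS with 0.1 mM BSA-conjugated fatty acid for 72 h. HCV RNA was measured by real-time PCR with 36B4 as invariant control (comparative CT), relative to untreated FCS cells; mean ± SD, three independent experiments.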

The subject of series [3] is Hepatitis C virus. The series is described as follows: Inhibition of hepatitis C virus replication in Huh7-K2040 cells in presence of delipidated fetal calf serum medium assessed as reduction in viral RNA level at 0.1 mM after 12 hrs relative to control. The series is classed as functional, Hepacivirus hominis. Also on record: scale not given: the % may be the effect or the level left. An outline of the steps:
(§1)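 Time course in Huh7-K2040 cells (7 × 10^5 per 60-mm dish) given 10% delipidated FCS plus 0.1 mM BSA-conjugated arachidonate from day 1. HCV RNA measured by TaqMan real-time RT-PCR, normalized to 36B4 by comparative CT, relative to cells at time 0. Data from a representative experiment.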

Series [4] can be described thus: Cytotoxicity against human Huh7-K2040 cells in delipidated fetal calf serum medium. The series is classed as cell-based. The settings on record: huh-7. An outline of the steps: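 Huh7-K2040 replicon cells (7 × 10^5 per 60-mm dish) moved on day 1 to medium with 10% delipidated FCS and 0.1 mM BSA-conjugated arachidonate, or to 10% FCS medium. Cells harvested at set times. Growth followed as total cellular protein by BCA, relative to protein at time 0. Data from a representative experiment.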

For series [5], the system named is Hepatitis C virus. The series is described as follows: Inhibition of hepatitis C virus replication in Huh7-K2040 cells in presence of delipidated fetal calf serum medium by RT-PCR. The class given is functional, organism-based, Hepacivirus hominis. The gist of the method:
(§2)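 Huh7-K2040 replicon cells (4 × 10^5 per 60-mm dish) switched on day 2 to 10% FCS or 10% delipidated FCS with graded BSA-conjugated arachidonate for 72 h. HCV RNA measured by real-time RT-PCR against 36B4 by comparative CT, relative to cells without arachidonate in the same serum. IC50 read from dose–response. Mean ± SD, three independent experiments.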

The subject of series [6] is Hepatitis C virus. Put plainly: Reversal of inhibition of hepatitis C virus replication in Huh7-K2040 cells in presence of delipidated fetal calf serum medium assessed as malondialdehyde level at 0.1 mM in presence of vitamin E. The class given is functional, organism-based. The following applies: Hepacivirus hominis. The gist of the method:
(§3)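 Huh7 or Huh7-K2040 cells seeded 7 × 10^5 per 60-mm dish. On day 1 switched to 10% FCS or 10% delipidated FCS, with or without 0.1 mM BSA-conjugated arachidonate and 0.3 μM vitamin E, for 16 h. MDA measured by TBARS kit at 532 nm in homogenates of cells pooled from two dishes, normalized to cellular protein. Mean ± SD, three independent experiments.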

The subject of series [7] is Hepatitis C virus. Put plainly: Inhibition of hepatitis C virus replication in Huh7-K2040 in presence of delipidated fetal calf serum medium assessed as increase of malondialdehyde at 0.1 mM after 12 to 24 hrs. The class given is functional, organism-based. The settings on record: Hepacivirus hominis. The gist of the method: (§4)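 Huh7-K2040 cells (7 × 10^5 per 60-mm dish) switched on day 1 to 10% delipidated FCS with 0.1 mM BSA-conjugated arachidonate and harvested over a time course up to 72 h. MDA measured by TBARS assay at 532 nm, normalized to protein, relative to cells at time 0. Data from a representative experiment.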

For series [8], the system named is Hepatitis C virus. The series is described as follows: Inhibition of hepatitis C virus replication in Huh7-K2040 cells in presence of delipidated fetal calf serum medium assessed as increase of malondialdehyde at 0.1 mM relative to control. The class given is functional, Hepacivirus hominis. An outline of the steps:
as §3

The test system of series [9] is Hepatitis C virus. Put plainly: Inhibition of hepatitis C virus replication in Huh7-K2040 cells in presence of fetal calf serum medium by RT-PCR. The class given is functional, organism-based, Hepacivirus hominis. The gist of the method: as §2
For series [10], the system named is Hepatitis C virus. Put plainly: Inhibition of hepatitis C virus replication in Huh7-K2040 cells in presence of fetal calf serum medium assessed as increase of malondialdehyde at 0.1 mM relative to control. The class given is functional, Hepacivirus hominis. The gist of the method:
as §3

In series [11] the test system is Hepatitis C virus. The series is described as follows: Inhibition of hepatitis C virus replication in Huh7-K2040 cells in presence of delipidated fetal calf serum medium assessed as reduction in viral RNA level at 0.1 mM after 72 hrs relative to control. The series is classed as functional, Hepacivirus hominis. Also on record: scale not given: the % may be the effect or the level left. An outline of the steps: as §1

Series [12] has as its system Hepatitis C virus. Put plainly: Inhibition of hepatitis C virus replication in Huh7-K2040 cells in presence of delipidated fetal calf serum medium assessed as increase of malondialdehyde at 0.1 mM after 48 hrs. The class given is functional, organism-based. The settings on record: Hepacivirus hominis. An outline of the steps:
as §4

Series [13] concerns Hepatitis C virus. The series is described as follows: Inhibition of hepatitis C virus replication in Huh7-K2040 cells in presence of delipidated fetal calf serum assessed viral RNA level at 0.1 mM by RT-PCR relative to control. Also noted: scale not given: the % may be the effect or the level left. The class given is functional, Hepacivirus hominis. An outline of the steps:
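Huh7-K2040 cells seeded at 4 × 10^5 per 60-mm dish. On day 2 switched to 10% FCS or delipidated FCS with 0.1 mM BSA-conjugated fatty acids for 72 h. HCV RNA measured by real-time RT-PCR in triplicate, normalized to 36B4 by comparative CT, relative to untreated FCS control. Mean ± SD, three independent experiments.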

Series [14] deals with Hepatitis C virus. Put plainly: Inhibition of hepatitis C virus replication in Huh7-K2040 cells in presence of delipidated fetal calf serum medium assessed as decrease of malonaldehyde at 0.1 mM after 72 hrs relative to control. Also on record: scale not given: the % may be the effect or the level left.
Series [15] relates to Hepatitis C virus. The series is described as follows: Increase of hepatitis C virus replication in Huh7-K2040 cells in delipidated fetal calf serum medium assessed as increase in […] at 40 nM in presence of arachidonate by RT-PCR relative to control. The series is classed as functional, organism-based. The following applies: Hepacivirus hominis. The gist of the method: (§5)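 Huh7 cells carrying a genotype 1b subgenomic replicon were seeded on day 0. On day 2 they were moved to medium with 10% delipidated FCS, with or without 0.1 mM BSA-conjugated arachidonate, and given graded vitamin E. After 72 h HCV RNA was quantified by real-time PCR against 36B4 (comparative CT), relative to untreated controls kept in 10% FCS; three independent experiments.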

Series [16] relates to Hepatitis C virus. Put plainly: Increase of hepatitis C virus replication in Huh7-K2040 cells in fetal calf serum medium in absence of arachidonate by RT-PCR relative to control. The class given is functional, organism-based. The following applies: Hepacivirus hominis.
Series [17] deals with Hepatitis C virus. Put plainly: Increase of hepatitis C virus replication in Huh7-K2040 cells in delipidated fetal calf serum medium in presence of arachidonate by RT-PCR relative to control. The class given is functional, organism-based. The settings on record: Hepacivirus hominis. An outline of the steps: as §5
For series [18], the system named is Hepatitis C virus. Put plainly: Restoration of hepatitis C virus replication in Huh7-K2040 cells in delipidated fetal calf serum medium assessed as increase in […] 40 nM in absence of arachidonate by RT-PCR relative to control. The settings on record: Hepacivirus hominis. The series is classed as functional, organism-based. An outline of the steps: as §5

Series [19] has as its system Hepatitis C virus. The series is described as follows: Restoration of hepatitis C virus replication in Huh7-K2040 cells in presence of delipidated fetal calf serum medium in absence of arachidonate by RT-PCR relative to control. The class given is functional, organism-based. The following applies: Hepacivirus hominis. An outline of the steps: as §5
In series [20] the test system is Hepatitis C virus. The series is described as follows: Increase of hepatitis C virus replication in Huh7-K2040 cells in fetal calf serum medium in presence of arachidonate by RT-PCR relative to control. The class given is functional, organism-based. The settings on record: Hepacivirus hominis. An outline of the steps: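 Replicon Huh7-K2040 cells were seeded at 4 × 10^5 per 60-mm dish. On day 2 they went into 10% FCS or 10% delipidated FCS with 0.1 mM BSA-conjugated arachidonate, ± 0.3 μM vitamin E. Cells were harvested 72 h later. HCV RNA was determined by qRT-PCR (36B4 reference, comparative CT), relative to FCS controls.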

Calls of active or inactive are those of the source. No cut-off for these calls is given here. Bounds are passed on as bounds.

`O=C1O[C@H]([C@@H](O)CO)C(O)=C1O`: the outcome in the series with Hepatitis C virus [1] was inactive.
Same read-out and setting: under `COC1=C(OC)C(=O)C(C/C=C(\C)CC/C=C(\C)CC/C=C(\C)CCC=C(C)C)=C(C)C1=O` stands “Active”.
As to `CCCCC/C=C\C/C=C\CCCCCCCC(=O)O` [LINOLEIC ACID], the Activity in the series on Hepatitis C virus [2] stood at 50%.
Turning to `CCCCC/C=C\C/C=C\C/C=C\C/C=C\CCCC(=O)O` [ARACHIDONIC ACID], the Activity is given as 40% with Hepatitis C virus [3]; “Non-toxic” in series [4]; 48 in the series on Hepatitis C virus [8]; 8 with Hepatitis C virus [10]; over 90% in the series on Hepatitis C virus [11]; 95% in the series on Hepatitis C virus [13]. Moreover, the Activity in the series on Hepatitis C virus [2] is listed as 50%; in the series with Hepatitis C virus [14], over 90%. The 50% inhibitory concentration (IC50) in the series on Hepatitis C virus [5] amounted to 10 µM; in the series with Hepatitis C virus [9], 60 µM. Besides, the outcome in the series on Hepatitis C virus [6] and in the series on Hepatitis C virus [7] was Active. For the same compound, the outcome with Hepatitis C virus [12] was inactive.
Take VITAMIN E: the result with Hepatitis C virus [15], in the series with Hepatitis C virus [1], in the series with Hepatitis C virus [18] and in the series on Hepatitis C virus [19] was Active. The outcome with Hepatitis C virus [16] and in the series on Hepatitis C virus [20] was inactive. For the same compound, the Activity in the series with Hepatitis C virus [17] is 190%.
Take `CC/C=C\C/C=C\C/C=C\CCCCCCCC(=O)O` [LINOLENIC ACID]: the Activity with Hepatitis C virus [2] is listed as 50%.
Take `CCCCCCCC/C=C\CCCCCCCC(=O)O`: the result in the series on Hepatitis C virus [1], with Hepatitis C virus [13] (Hepacivirus hominis) and in the series with Hepatitis C virus [2] (Hepacivirus hominis) was inactive.

(Values after ChEMBL document CHEMBL1147080, “Inhibition of hepatitis C virus replication by peroxidation of arachidonate and restoration by vitamin E” (Proc Natl Acad Sci U S A, 2007).)
